Laboratory results reported in ChEMBL document CHEMBL4392868, “Cytotoxic Tigliane Diterpenoids from Croton damayeshu” (J Nat Prod, 2019).
Structures can show the parent of a compound that is named as a salt.

How the values were obtained:
[1] = test system: A549; experiment: Cytotoxicity against human A549 cells measured after 72 hrs by CCK8 assay; type: functional, cell-based; conditions: A549, 72 h
Summary of the method: (§1)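 Human tumor cell lines A549 and HL-60 were assayed in vitro for cytotoxicity by the CCK-8 colorimetric method. Adriamycin served as the positive control, and IC50 values are reported in μM.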

[2] = test system: HL-60; experiment: Cytotoxicity against human HL60 cells assessed as inhibition of cell growth at 10 uM measured after 72 hrs by CCK8 assay relative to control; type: functional; conditions: HL-60, 72 h
[3] = test system: HL-60; experiment: Cytotoxicity against human HL60 cells measured after 72 hrs by CCK8 assay; type: functional, cell-based; conditions: HL-60, 72 h; summary of the method: as §1
[4] = test system: A549; experiment: Cytotoxicity against human A549 cells assessed as inhibition of cell growth at 10 uM measured after 72 hrs by CCK8 assay relative to control; type: functional; conditions: A549, 72 h

| Compound | IC50 [1] | inhibition at 10 µM [2] | IC50 [3] | inhibition at 10 µM [4] |
| --- | --- | --- | --- | --- |
| CC[C@H](C)C(=O)O[C@@H]1[C@@H](C)[C@]2(O)[C@@H]3C=C(C)C(=O)[C@@H]3CC(CO)=C[C@H]2[C@@H]2C(C)(C)[C@]12OC(=O)C(C)C | 3700 nM | < 50% |  |  |
| COc1cccc2c1C(=O)c1c(O)c3c(c(O)c1C2=O)C[C@@](O)(C(=O)CO)C[C@@H]3O[C@H]1C[C@H](N)[C@H](O)[C@H](C)O1 [DOXORUBICIN HYDROCHLORIDE] | 400 nM |  | 80 nM |  |
| CC[C@H](C)C(=O)O[C@@]12[C@H](O)[C@@H](C)[C@]3(O)[C@@H]4C=C(C)C(=O)[C@@H]4CC(CO)=C[C@H]3[C@@H]1C2(C)C |  | < 50% |  | < 50% |
| CC1=C[C@@H]2[C@@H](CC(C=O)=C[C@H]3[C@@H]4C(C)(C)[C@]4(OC(=O)C(C)C)[C@H](O)[C@@H](C)[C@]23O)C1=O |  | < 50% |  | < 50% |
| CC[C@H](C)C(=O)O[C@@]12[C@H](O)[C@@H](C)[C@]3(O)[C@@H]4C=C(C)C(=O)[C@@H]4CC(C=O)=C[C@H]3[C@@H]1C2(C)C | 900 nM | < 50% |  |  |
| C/C=C(\C)C(=O)O[C@@H]1[C@@H](C)[C@]2(O)[C@@H]3C=C(C)C(=O)[C@@H]3CC(CO)=C[C@H]2[C@@H]2C(C)(C)[C@]12OC(=O)[C@@H](C)CC | 18300 nM | < 50% |  |  |
| C/C=C(\C)C(=O)O[C@@H]1[C@@H](C)[C@]2(O)[C@@H]3C=C(C)C(=O)[C@@H]3CC(CO)=C[C@H]2[C@@H]2C(C)(C)[C@]12OC(=O)C(C)C | 1900 nM |  | 1800 nM |  |
| CC1=C[C@@H]2[C@@H](CC(CO)=C[C@H]3[C@@H]4C(C)(C)[C@]4(OC(=O)C(C)C)[C@H](O)[C@@H](C)[C@]23O)C1=O |  | < 50% |  | < 50% |
| C/C=C(\C)C(=O)O[C@@H]1[C@@H](C)[C@]2(O)[C@@H]3C=C(C)C(=O)[C@@H]3CC(CO)=C[C@H]2[C@@H]2C(C)(C)[C@]12OC(C)=O |  | < 50% |  | < 50% |
| CC[C@H](C)C(=O)O[C@@]12[C@H](OC(=O)c3ccccc3)[C@@H](C)[C@]3(O)[C@@H]4C=C(C)C(=O)[C@@H]4CC(CO)=C[C@H]3[C@@H]1C2(C)C | 4100 nM |  | 22700 nM |  |
| CC1=C[C@@H]2[C@@H](CC(CO)=C[C@H]3[C@@H]4C(C)(C)[C@]4(OC(=O)[C@@H](C)[C@@H](C)O)[C@H](O)[C@@H](C)[C@]23O)C1=O |  | < 50% |  | < 50% |
| C/C=C(\C)C(=O)O[C@@H]1[C@@H](C)[C@]2(O)[C@@H]3C=C(C)C(=O)[C@@H]3CC(CO)=C[C@H]2[C@@H]2C(C)(C)[C@]12OC(=O)[C@@H](C)[C@@H](C)O |  | < 50% |  | < 50% |
| CC[C@H](C)C(=O)O[C@@H]1[C@@H](C)[C@]2(O)[C@@H]3C=C(C)C(=O)[C@@H]3CC(CO)=C[C@H]2[C@@H]2C(C)(C)[C@]12OC(=O)[C@@H](C)CC | 4600 nM |  | 18900 nM |  |
| C/C=C(\C)C(=O)O[C@@H]1[C@@H](C)[C@]2(O)[C@@H]3C=C(C)C(=O)[C@@H]3CC(C=O)=C[C@H]2[C@@H]2C(C)(C)[C@]12OC(=O)[C@@H](C)CC | 1300 nM |  | 2400 nM |  |
